Source: ChEMBL document CHEMBL1641411, “Synthesis and optimization of novel 4,4-disubstituted cyclohexylbenzamide derivatives as potent 11β-HSD1 inhibitors” (Bioorg Med Chem Lett, 2011)
Calls of active or inactive are those of the source. The rule behind the calls is not given here.

Assays:
[1] = Metabolic stability in human liver microsomes assessed as compound turnover at 30 mins; type: ADME, Microsome; details: read-out: Stability
Outline: (§1)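 Compounds incubated with human or rat liver microsomes; percent turnover of parent measured at 30 min.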

[2] = Metabolic stability in rat liver microsomes assessed as compound turnover at 30 mins; type: ADME, Microsome; details: read-out: Stability; outline: as §1
[3] = molecular target: T1, Nuclear receptor subfamily 1 group I member 2 (Homo sapiens, UniProt O75469); experiment: Activation of PXR relative to control; design: concentration or dose not given beside the values
T1 sequence (O75469 whole entry): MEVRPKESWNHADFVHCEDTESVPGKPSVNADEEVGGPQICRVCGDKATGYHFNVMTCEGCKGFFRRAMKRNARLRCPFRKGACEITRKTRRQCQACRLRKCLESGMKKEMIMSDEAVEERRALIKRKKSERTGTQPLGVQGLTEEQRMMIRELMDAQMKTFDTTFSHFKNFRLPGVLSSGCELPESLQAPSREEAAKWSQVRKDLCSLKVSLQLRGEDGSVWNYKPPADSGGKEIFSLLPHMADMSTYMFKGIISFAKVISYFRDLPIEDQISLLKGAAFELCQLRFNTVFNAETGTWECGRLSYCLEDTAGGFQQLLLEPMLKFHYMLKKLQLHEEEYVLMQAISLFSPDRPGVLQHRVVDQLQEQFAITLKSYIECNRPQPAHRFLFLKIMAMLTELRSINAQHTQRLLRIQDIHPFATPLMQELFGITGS
Outline: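 PXR activation measured with compound at 2 µM, expressed as % of control.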

[4] = Half life in rat at 0.5 mg/kg, iv; type: ADME, organism-based; design: dose 0.5 mg/kg, route intravenous; details: in vivo
Outline: (§2)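 Rat PK: single iv dose of 0.5 mg/kg, with a separate oral dose of 2.0 mg/kg. Clearance, Vdss and half-life come from the iv arm. Oral AUC and %F come from the po arm.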

Rattus norvegicus [5] = experiment: Ex vivo inhibition of 11beta-HSD1 in Sprague-Dawley rat assessed as inhibition of conversion of [3H]cortisone to [3H]cortisol at 20 mg/kg, po; type: functional
Outline: (§3)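 Sprague–Dawley rats dosed orally at 4, 20 or 100 mg/kg; killed 2 h post-dose. Epididymal fat isolated and incubated in media containing [3H]-cortisone; rat 11β-HSD1 activity read as [3H]-cortisol formed. Reported as % inhibition over vehicle-dosed animals.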

[6] = Clearance in rat at 0.5 mg/kg, iv and 2 mg/kg, po; type: ADME, organism-based; details: in vivo; outline: as §2
[7] = Oral bioavailability in rat at 2 mg/kg; type: ADME, organism-based; details: in vivo; outline: as §2
Rattus norvegicus [8] = experiment: Ex vivo inhibition of 11beta-HSD1 in Sprague-Dawley rat assessed as inhibition of conversion of [3H]cortisone to [3H]cortisol at 100 mg/kg, po; type: functional; outline: as §3
Rattus norvegicus [9] = experiment: Ex vivo inhibition of 11beta-HSD1 in Sprague-Dawley rat assessed as inhibition of conversion of [3H]cortisone to [3H]cortisol at 4 mg/kg, po; type: functional; outline: as §3
[10] = Volume of distribution at steady state in rat at 0.5 mg/kg, iv and 2 mg/kg, po; type: ADME, organism-based; details: in vivo, read-out: Vdss; outline: as §2
[11] = AUC in rat at 2 mg/kg, po; type: ADME, organism-based; design: dose 2 mg/kg, route oral; details: plasma; outline: as §2
[12] = molecular target: 11-beta-hydroxysteroid dehydrogenase 1 (Rattus norvegicus, UniProt P16232); experiment: Inhibition of rat 11beta-HSD1 assessed as inhibition of conversion of [3H]cortisone to [3H]cortisol by scintillation proximity assay
Cynomolgus monkey = details: Macaca fascicularis; 4 to 100 mg/kg
[13] = Plasma concentration in cynomolgus monkey at 100 mg/kg, po after 2 hrs by LC/MS/MS analysis; type: ADME, organism-based, Macaca fascicularis; design: dose 100 mg/kg, route oral
Outline: (§4)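 Monkeys given oral doses of 4, 20 or 100 mg/kg in 1% methylcellulose/1% Tween 80 in sterile water, 5–6 animals per group. Plasma collected 2 h after dosing for drug concentration.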

[14] = Plasma concentration in cynomolgus monkey at 4 mg/kg, po after 2 hrs by LC/MS/MS analysis; type: ADME, organism-based, Macaca fascicularis; design: dose 4 mg/kg, route oral; outline: as §4
[15] = Clearance in cynomolgus monkey; type: ADME, organism-based, Macaca fascicularis; details: in vivo
[16] = Inhibition of cynomolgus monkey 11beta-HSD1 assessed as inhibition of conversion of [3H]cortisone to [3H]cortisol by scintillation proximity assay; design: species or system Macaca fascicularis
[17] = Plasma concentration in cynomolgus monkey at 20 mg/kg, po after 2 hrs by LC/MS/MS analysis; type: ADME, organism-based, Macaca fascicularis; design: dose 20 mg/kg, route oral; outline: as §4
[18] = Bioavailability in cynomolgus monkey; type: ADME, organism-based, Macaca fascicularis; details: in vivo

Sequence of 11-beta-hydroxysteroid dehydrogenase 1 (P16232 whole entry): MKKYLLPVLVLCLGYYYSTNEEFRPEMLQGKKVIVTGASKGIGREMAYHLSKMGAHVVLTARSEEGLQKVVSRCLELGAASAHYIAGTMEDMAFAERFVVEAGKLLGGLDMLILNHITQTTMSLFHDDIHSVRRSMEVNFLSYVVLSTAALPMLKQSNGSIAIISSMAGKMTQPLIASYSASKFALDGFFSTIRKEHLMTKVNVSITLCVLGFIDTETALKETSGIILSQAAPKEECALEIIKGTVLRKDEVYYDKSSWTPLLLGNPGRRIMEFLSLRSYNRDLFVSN

| SMILES | metabolised at 0.5 h [1] | metabolised at 0.5 h [2] | Activity [3] | also measured |
| --- | --- | --- | --- | --- |
| C[C@](O)(c1ccc(C(=O)N(C2CC2)[C@H]2CC[C@](CCC(N)=O)(c3ccc(F)cc3)CC2)cc1)C(F)(F)F | < 10% | < 10% |  |  |
| C[C@](O)(c1ccc(C(=O)N(C2CC2)[C@H]2CC[C@](O)(C3CC3)CC2)cc1)C(F)(F)F | < 10% | < 10% | < 5% |  |
| C[C@](O)(c1ccc(C(=O)N(C2CC2)[C@H]2CC[C@](COC(N)=O)(c3ccccc3)CC2)cc1)C(F)(F)F | < 10% | < 10% | < 5% | half-life [4]: 234 min; inhibition in vivo at 20 mg/kg (Rattus norvegicus [5]): 43%; clearance [6]: 2.67 mL/min/kg; bioavailability [7]: 20%; inhibition in vivo at 100 mg/kg (Rattus norvegicus [8]): 71%; inhibition in vivo at 4 mg/kg (Rattus norvegicus [9]): 23%; Vd [10]: 1 L/kg; AUC [11]: 2770 ng·h/mL; IC50 [12]: 86 nM |
| C[C@](O)(c1ccc(C(=O)N(C2CC2)[C@H]2CC[C@](COC(N)=O)(c3ccc(F)cc3)CC2)cc1)C(F)(F)F | < 10% | < 10% |  |  |
| C[C@](O)(c1ccc(C(=O)N(C2CC2)[C@H]2CC[C@](CCO)(c3ccccc3)CC2)cc1)C(F)(F)F | < 10% | < 10% | 6% |  |
| C[C@](O)(c1ccc(C(=O)N(C2CC2)[C@H]2CC[C@](CCC(N)=O)(c3ccccn3)CC2)cc1)C(F)(F)F | < 10% | < 10% |  |  |
| C[C@](O)(c1ccc(C(=O)N(C2CC2)[C@H]2CC[C@](CC(N)=O)(c3ccccc3)CC2)cc1)C(F)(F)F | < 10% | < 10% | < 5% |  |
| C[C@](O)(c1ccc(C(=O)N(C2CC2)[C@H]2CC[C@](CCC(N)=O)(c3ccccc3)CC2)cc1)C(F)(F)F | < 10% | < 10% | < 5% | inhibition (Cynomolgus monkey): Active; concentration at 2 h [13]: 1710 ng/mL; concentration at 2 h [14]: 151 ng/mL; clearance [15]: 1 mL/min/kg; IC50 [16]: 22 nM; concentration at 2 h [17]: 2000 ng/mL; bioavailability [18]: 81% |
| C[C@](O)(c1ccc(C(=O)N(C2CC2)[C@H]2CC[C@](CCC#N)(c3ccccc3)CC2)cc1)C(F)(F)F | 10% | 51% |  |  |
| C[C@](O)(c1ccc(C(=O)N(C2CC2)[C@H]2CC[C@](COC(N)=O)(c3ccccn3)CC2)cc1)C(F)(F)F | < 10% | < 10% |  | half-life [4]: 252 min; inhibition in vivo at 20 mg/kg (Rattus norvegicus [5]): 44%; clearance [6]: 3.5 mL/min/kg; bioavailability [7]: 64%; inhibition in vivo at 100 mg/kg (Rattus norvegicus [8]): 72%; inhibition in vivo at 4 mg/kg (Rattus norvegicus [9]): 14%; Vd [10]: 1.24 L/kg; AUC [11]: 6180 ng·h/mL; IC50 [12]: 220 nM |
| C[C@](O)(c1ccc(C(=O)N(C2CC2)[C@H]2CC[C@](COC(N)=O)(c3ccc(F)cn3)CC2)cc1)C(F)(F)F | < 10% | < 10% |  |  |
| C[C@](O)(c1ccc(C(=O)N(C2CC2)[C@H]2CC[C@](CNS(C)(=O)=O)(c3ccccc3)CC2)cc1)C(F)(F)F | < 10% | 21% | < 5% |  |
| C[C@](O)(c1ccc(C(=O)N(C2CC2)[C@H]2CC[C@](COC(N)=O)(c3cscn3)CC2)cc1)C(F)(F)F | < 10% | < 10% |  | half-life [4]: 270 min; inhibition in vivo at 20 mg/kg (Rattus norvegicus [5]): 38%; clearance [6]: 13.7 mL/min/kg; bioavailability [7]: 25%; inhibition in vivo at 100 mg/kg (Rattus norvegicus [8]): 75%; inhibition in vivo at 4 mg/kg (Rattus norvegicus [9]): 6%; Vd [10]: 3.7 L/kg; AUC [11]: 618 ng·h/mL; IC50 [12]: 30 nM |
| C[C@](O)(c1ccc(C(=O)N(C2CC2)[C@H]2CC[C@](CC#N)(c3ccccc3)CC2)cc1)C(F)(F)F | 19% | 17% | 9% |  |
| CC(=O)NC[C@]1(c2ccccc2)CC[C@H](N(C(=O)c2ccc([C@](C)(O)C(F)(F)F)cc2)C2CC2)CC1 | < 10% | < 10% | < 5% |  |
| C[C@](O)(c1ccc(C(=O)N(C2CC2)[C@H]2CC[C@](COC(N)=O)(c3ccccc3F)CC2)cc1)C(F)(F)F | < 10% | < 10% |  | half-life [4]: 312 min; inhibition in vivo at 20 mg/kg (Rattus norvegicus [5]): 43%; clearance [6]: 2.5 mL/min/kg; bioavailability [7]: 48%; inhibition in vivo at 100 mg/kg (Rattus norvegicus [8]): 70%; inhibition in vivo at 4 mg/kg (Rattus norvegicus [9]): 27%; Vd [10]: 1.28 L/kg; AUC [11]: 6790 ng·h/mL; IC50 [12]: 144 nM |
| C[C@](O)(c1ccc(C(=O)N(C2CC2)[C@H]2CC[C@](CO)(c3ccccc3)CC2)cc1)C(F)(F)F | 10% | 32% | < 5% |  |
| C[C@](O)(c1ccc(C(=O)N(C2CC2)[C@H]2CC[C@](CCC(N)=O)(c3ccccc3F)CC2)cc1)C(F)(F)F | < 10% | < 10% |  |  |
